Assay results as given in ChEMBL document CHEMBL4316590, “Discovery and synthesis of novel beesioside I derivatives with potent anti-HIV activity” (Eur J Med Chem, 2019).

Experiments:
[1] = test system: Human immunodeficiency virus 1; assay: Antiviral activity against HIV1 NL4-3 infected in human MT4 cells by luciferase reporter gene assay; format: functional, organism-based
In short: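 HIV-1 NL4-3 Nanoluc-sec reporter virus (secreted NanoLuc insert) infecting MT4 cells, multicycle replication format, compounds at various concentrations; replication read as NanoLuc luciferase activity (Nano-Glo).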

[2] = test system: MT4; assay: Cytotoxicity against human MT4 cells assessed as reduction in cell viability after 3 days by CellTiter-Glo luminescent assay; format: cell-based; details: mt4, 72 h
[3] = Therapeutic index, ratio of CC50 for human MT4 cells to EC50 for HIV1 NL4-3 infected in human MT4 cells; format: toxicity, cell-based; details: read-out: Ratio CC50/EC50
In short: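 TI calculated as CC50 (CellTiter-Glo, MT4 cells, 3 days) divided by EC50 (HIV-1 NL4-3 Nanoluc-sec multicycle replication in MT4 cells, luciferase read-out); CC50/EC50 below 5 taken as no selective anti-HIV activity.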

[4] = Human immunodeficiency virus 1, NL4-3, MT4, read-out: EC50

| SMILES | EC50 [1, 4] [µM] | CC50 [2] [µM] | selectivity ratio [3] | EC50 [1] |
| --- | --- | --- | --- | --- |
| CC(=O)O[C@H]1[C@H](O)[C@@]2(C)[C@@H]3CC[C@H]4C(C)(C)[C@@H](O[C@@H]5OC[C@@H](O)[C@H](O)[C@H]5O)CC[C@@]45C[C@@]35CC[C@@]23CO[C@@](C)(CCC(=O)C(C)(C)O)[C@@H]13 | > 10 | > 40 | < 5 | – |
| CC(=O)O[C@H]1[C@@H](OC(C)=O)[C@@]2(C)[C@@H]3CC[C@H]4C(C)(C)[C@@H](OC(=O)CCCC(=O)O)CC[C@@]45C[C@@]35CC[C@@]23CO[C@@]2(C(C)(C)O)CC[C@](C)(O2)[C@@H]13 | – | > 20 | < 5 | Not Active |
| CC(=O)O[C@H]1[C@@H](OC(C)=O)[C@@]2(C)[C@@H]3CC[C@H]4C(C)(C)[C@@H](OC(=O)CC(C)(C)C(=O)O)CC[C@@]45C[C@@]35CC[C@@]23CO[C@@]2(C(C)(C)O)CC[C@](C)(O2)[C@@H]13 | 0.025 | > 20 | > 800 | – |
| CC(=O)O[C@H]1[C@H](O)[C@H]([C@]2(C)CC[C@@H](C(C)(C)O)O2)[C@@]2(C)CC[C@@]34C[C@@]35CC[C@H](O[C@@H]3OC[C@@H](O)[C@H](O)[C@H]3O)C(C)(C)[C@@H]5CC[C@H]4[C@]12C | 4.85 | > 40 | – | – |
| CC1(C)[C@@H](O)CC[C@]23C[C@]24CC[C@]25CO[C@@]6(C(C)(C)O)CC[C@](C)(O6)[C@H]2[C@@H](O)[C@@H](O)[C@@]5(C)[C@@H]4CC[C@@H]13 | > 40 | > 40 | < 5 | – |
| CC(=O)O[C@H]1[C@@H](OC(C)=O)[C@@]2(C)[C@@H]3CC[C@H]4C(C)(C)[C@@H](OC(=O)CCC(C)(C)C(=O)O)CC[C@@]45C[C@@]35CC[C@@]23CO[C@@]2(C(C)(C)O)CC[C@](C)(O2)[C@@H]13 | 0.048 | > 5 | – | – |
| CC(=O)O[C@H]1[C@@H](OC(C)=O)[C@@]2(C)[C@@H]3CC[C@H]4C(C)(C)[C@@H](OC(C)=O)CC[C@@]45C[C@@]35CC[C@@]23CO[C@@]2(C(C)(C)O)CC[C@](C)(O2)[C@@H]13 | 2.44 | > 40 | – | – |
| CC(=O)O[C@H]1[C@@H]2O[C@@]3(C(C)(C)O[C@H]4O[C@H](CO)[C@@H](O)[C@H](O)[C@H]4O)CC[C@](C)(O3)[C@@H]2[C@@]2(C)CC[C@@]34C[C@@]35CC[C@H](O[C@@H]3OC[C@@H](O)[C@H](O)[C@H]3O)C(C)(C)[C@@H]5CC[C@H]4[C@]12C | 3.76 | 35.4 | 9.4 | – |
| CC(=O)O[C@H]1[C@@H](OC(C)=O)[C@@]2(C)[C@@H]3CC[C@H]4C(C)(C)C(=O)CC[C@@]45C[C@@]35CC[C@@]23CO[C@@]2(C(C)(C)O)CC[C@](C)(O2)[C@@H]13 | – | > 30 | < 5 | Not Active |
| C[C@@H]1O[C@@H](O[C@H]2[C@H](O[C@H]3CC[C@]45C[C@]46CC[C@]4(C)[C@@H]([C@]7(C)CC[C@@H](C(C)(C)O)O7)[C@@H](O)C[C@@]4(C)[C@@H]6[C@@H](O)C[C@H]5C3(C)C)OC[C@@H](O)[C@@H]2O)[C@H](O)[C@H](O)[C@H]1O | > 10 | > 40 | < 5 | – |
| CC(=O)O[C@H]1[C@@H](OC(C)=O)[C@@]2(C)[C@@H]3CC[C@H]4C(C)(C)[C@@H](OC(=O)CCC(=O)O)CC[C@@]45C[C@@]35CC[C@@]23CO[C@@]2(C(C)(C)O)CC[C@](C)(O2)[C@@H]13 | 7.7 | > 40 | – | – |
| CC(=O)O[C@H]1[C@@H](OC(C)=O)[C@@]2(C)[C@@H]3CC[C@H]4C(C)(C)[C@@H](OC(=O)COCC(=O)O)CC[C@@]45C[C@@]35CC[C@@]23CO[C@@]2(C(C)(C)O)CC[C@](C)(O2)[C@@H]13 | 0.12 | > 5 | – | – |
| CC(=O)O[C@H]1[C@@H](O)[C@@]2(C)[C@@H]3[C@@H](O)C[C@H]4C(C)(C)[C@@H](O[C@@H]5OC[C@@H](O)[C@H](O)[C@H]5O)CC[C@@]45C[C@@]35CC[C@@]23CO[C@@]2(C(C)(C)O)CC[C@](C)(O2)[C@@H]13 | – | > 40 | < 5 | Not Active |
| CC(=O)O[C@H]1[C@@H](OC(C)=O)[C@@]2(C)[C@@H]3CC[C@H]4C(C)(C)[C@@H](OC(=O)CC(C)C(=O)O)CC[C@@]45C[C@@]35CC[C@@]23CO[C@@]2(C(C)(C)O)CC[C@](C)(O2)[C@@H]13 (some centres not stated) | 1.11 | > 20 | – | – |
| CC(C)(O)[C@@H]1CC[C@@](C)([C@H]2[C@@H](O)[C@H](O)[C@@]3(C)[C@@H]4[C@@H](O)C[C@H]5C(C)(C)[C@@H](O[C@@H]6OC[C@@H](O)[C@H](O)[C@H]6O)CC[C@@]56C[C@@]46CC[C@]23C)O1 | – | > 40 | < 5 | Not Active |
| CC(=O)O[C@H]1[C@@H]2O[C@@]3(C(C)(C)O)CC[C@](C)(O3)[C@@H]2[C@@]2(CO)CC[C@@]34C[C@@]35CC[C@H](O[C@@H]3OC[C@@H](O)[C@H](O)[C@H]3O)C(C)(C)[C@@H]5CC[C@H]4[C@]12C | – | > 40 | < 5 | Not Active |
| CC(=O)O[C@H]1[C@@H](OC(C)=O)[C@@]2(C)[C@@H]3CC[C@H]4C(C)(C)[C@@H](OC(=O)CC5(CC(=O)O)CCCC5)CC[C@@]45C[C@@]35CC[C@@]23CO[C@@]2(C(C)(C)O)CC[C@](C)(O2)[C@@H]13 | 1.59 | > 20 | – | – |
| CC(=O)O[C@H]1[C@@H](OC(C)=O)[C@@]2(C)[C@@H]3CC[C@H]4C(C)(C)[C@@H](O[C@@H]5OC[C@@H](O)[C@H](O)[C@H]5O)CC[C@@]45C[C@@]35CC[C@@]23CO[C@@]2(C(C)(C)O)CC[C@](C)(O2)[C@@H]13 | 2.32 | > 40 | – | – |
| CC(=O)O[C@H]1[C@@H](O)[C@@]2(C)[C@@H]3CC[C@H]4C(C)(C)[C@@H](O[C@@H]5OC[C@@H](O)[C@H](O)[C@H]5O)CC[C@@]45C[C@@]35CC[C@@]23CO[C@@]2(C(C)(C)O)CC[C@](C)(O2)[C@@H]13 | 4.65 | > 40 | – | – |
| C[C@@H]1O[C@@H](O[C@H]2[C@H](O[C@H]3CC[C@]45C[C@]46CC[C@]4(C)[C@@H]([C@]7(C)CC[C@@H](C(C)(C)O)O7)[C@@H](O)C[C@@]4(C)[C@@H]6CC[C@H]5C3(C)C)OC[C@@H](O)[C@@H]2O)[C@H](O)[C@H](O[C@@H]2O[C@H](CO)[C@@H](O)[C@H](O)[C@H]2O)[C@H]1O | > 10 | > 40 | < 5 | – |
| CC1(C)[C@@H](O[C@@H]2OC[C@@H](O)[C@H](O)[C@H]2O)CC[C@]23C[C@]24CC[C@]25CO[C@@]6(C(C)(C)O)CC[C@](C)(O6)[C@H]2[C@@H](O)[C@@H](O)[C@@]5(C)[C@@H]4CC[C@@H]13 | 7.62 | > 40 | – | – |
| CC(=O)O[C@H]1[C@@H](OC(C)=O)[C@@]2(C)[C@@H]3CC[C@H]4C(C)(C)[C@@H](O)CC[C@@]45C[C@@]35CC[C@@]23CO[C@@]2(C(C)(C)O)CC[C@](C)(O2)[C@@H]13 | – | > 40 | < 5 | Not Active |
| CC(=O)O[C@H]1[C@@H](OC(C)=O)[C@@]2(C)[C@@H]3CC[C@H]4C(C)(C)[C@@H](O[C@@H]5OC[C@@H](O)[C@H](O)[C@H]5O)CC[C@@]45C[C@@]35CC[C@@]23CO[C@@](C)(CCC(=O)C(C)(C)O)[C@@H]13 | > 30 | > 30 | < 5 | – |
| CC(=O)O[C@H]1[C@@H](OC(C)=O)[C@@]2(C)[C@@H]3CC[C@H]4C(C)(C)[C@@H](OC(=O)CC(C)(C)CC(=O)O)CC[C@@]45C[C@@]35CC[C@@]23CO[C@@]2(C(C)(C)O)CC[C@](C)(O2)[C@@H]13 | – | > 20 | < 5 | Not Active |
| CCC(=O)O[C@H]1CC[C@]23C[C@]24CC[C@]25CO[C@@]6(C(C)(C)O)CC[C@](C)(O6)[C@H]2[C@@H](OC(C)=O)[C@@H](OC(C)=O)[C@@]5(C)[C@@H]4CC[C@H]3C1(C)C | – | > 40 | < 5 | Not Active |
| CC(=O)O[C@H]1[C@@H](OC(C)=O)[C@@]2(C)[C@@H]3CC[C@H]4C(C)(C)[C@@H](OC(=O)CC(C)CC(=O)O)CC[C@@]45C[C@@]35CC[C@@]23CO[C@@]2(C(C)(C)O)CC[C@](C)(O2)[C@@H]13 (mixture of isomers) | – | > 20 | < 5 | Not Active |
| C=C(C)[C@@H]1CC[C@]2(C(=O)O)CC[C@]3(C)[C@H](CC[C@@H]4[C@@]5(C)CC[C@H](OC(=O)CC(C)(C)C(=O)O)C(C)(C)[C@@H]5CC[C@]43C)[C@@H]12 [BEVIRIMAT] | 0.026 | 15.9 | 612 | – |
| Cc1cn([C@H]2C[C@H](N=[N+]=[N-])[C@@H](CO)O2)c(=O)[nH]c1=O [ZIDOVUDINE] | – | 77.5 | – | – |
